Measured values of several laboratories.
Each line is one published result; the experiments were not run side by side. Converted amounts (≈) assume the structure as drawn.

| Structure (SMILES) | tested on | test | system | conditions | endpoint | value |
| --- | --- | --- | --- | --- | --- | --- |
| CC1(C)CC[C@]2(NC(=O)N[C@H]3C(O)O[C@H](CO)[C@@H](O)[C@@H]3O)CC[C@]3(C)C(=CC[C@@H]4[C@@]5(C)CC[C@@H]6OC(C)(C)OC[C@@]6(C)[C@@H]5CC[C@]43C)[C@@H]2C1 (stereo partly drawn) | Leishmania mexicana | parasite growth, resazurin |  | 50 µM, amastigote | inhibition | 97.2% |
| COc1cc(-c2ccc(-c3ccc(C(=N)N)nc3)s2)cc(OC)c1OC | HOP-62 | cell growth or viability, SRB |  |  | GI50 | 2790 nM |
| O=C1NC(=S)S/C1=C\c1c2ccccc2c(-c2ccc(N(c3ccccc3)c3ccccc3)cc2)c2ccccc12 | Staphylococcus epidermidis | microbial killing, broth dilution | ATCC12228 |  | MBC | > 1000 µg/mL |
| CC1(C)CC[C@]2(CO)CC[C@]3(C)C(=CC[C@@H]4[C@@]5(C)CC[C@@H]6O[C@H]([C@H](O)[C@@H](O)[C@H](O)[C@H](O)CO)OC[C@@]6(C)[C@@H]5CC[C@]43C)[C@@H]2C1 | Leishmania mexicana | parasite growth, resazurin |  | 50 µM, amastigote | inhibition | 99.1% |
| CC[C@H](CC[C@@H](C)[C@H]1CC[C@H]2[C@@H]3CC=C4C[C@@H](O[C@@H]5O[C@H](CO)[C@@H](O)[C@H](O)[C@H]5O)CC[C@]4(C)[C@H]3CC[C@]12C)C(C)C |  | tubulin polymerisation, inhibitor |  | 10 µM | inhibition | 14.4% |
| O=C(O)CN1C(=O)/C(=C/c2c3ccccc3c(-c3ccc(N(c4ccccc4)c4ccccc4)cc3)c3ccccc23)NC1=S | Staphylococcus epidermidis | microbial killing, broth dilution | ATCC12228 |  | MBC | > 1000 µg/mL |
| COC(=O)[C@]12CCC(C)(C)C[C@H]1C1=CC[C@@H]3[C@@]4(C)CC[C@@H]5O[C@H]([C@H](O)[C@@H](O)[C@H](O)[C@H](O)CO)OC[C@@]5(C)[C@@H]4CC[C@@]3(C)[C@]1(C)CC2 | Leishmania mexicana | parasite growth, resazurin |  | 50 µM, amastigote | inhibition | 100% |
| O=Cc1ccc(CO)o1 |  | tubulin polymerisation, inhibitor |  | 10 µM | inhibition | 13.4% |
| CC(=O)N1CCN(C(=O)N[C@]23CCC(C)(C)C[C@H]2C2=CC[C@@H]4[C@@]5(C)CC[C@@H]6OC(C)(C)OC[C@@]6(C)[C@@H]5CC[C@@]4(C)[C@]2(C)CC3)CC1 | Leishmania mexicana | parasite growth, resazurin |  | 50 µM, amastigote | inhibition | 100% |
| O=C(/C=C/c1ccc(O)c(O)c1)O[C@@H]1C[C@](O)(C(=O)O)C[C@@H](O)[C@H]1O |  | tubulin polymerisation, inhibitor |  | 10 µM | inhibition | 30.9% |
| CC1(C)CC[C@]2(C(=O)OCN3C(=O)c4ccccc4C3=O)CC[C@]3(C)C(=CC[C@@H]4[C@@]5(C)CC[C@H](O)[C@@](C)(CO)[C@@H]5CC[C@]43C)[C@@H]2C1 | Leishmania mexicana | parasite growth, resazurin |  | 50 µM, amastigote | inhibition | 98.6% |
| O=C(Nc1ccc(Cl)c(Cl)c1)c1cc([N+](=O)[O-])c(F)cc1Cl | Leishmania mexicana | parasite growth | J774.A1 | intracellular, amastigote | EC50 | 950 nM |
| CC1(C)CC[C@]2(NC(=O)N3CCCC3)CC[C@]3(C)C(=CC[C@@H]4[C@@]5(C)CC[C@H](O)[C@@](C)(CO)[C@@H]5CC[C@]43C)[C@@H]2C1 | Leishmania mexicana | parasite growth, resazurin |  | 50 µM, amastigote | inhibition | 99% |
| O=C(O)CN1C(=O)/C(=C/c2ccc(-c3ccc(N(c4ccccc4)c4ccccc4)cc3)cc2)SC1=S | Staphylococcus epidermidis | microbial killing, broth dilution | ATCC12228 |  | MBC | 7.8 µg/mL (≈ 14.9 µM) |
| O=C(Nc1cnc(Cl)c(Cl)c1)c1cc([N+](=O)[O-])c(F)cc1F | Leishmania mexicana | parasite growth | J774.A1 | intracellular, amastigote | EC50 | 220 nM |
| O=C1NC(=S)S/C1=C\c1ccc(-c2ccc(N(c3ccccc3)c3ccccc3)cc2)cc1 | Staphylococcus epidermidis | microbial growth, broth dilution | ATCC12228 |  | MIC | 125 µg/mL (≈ 269 µM) |
| COc1c2ccoc2cc2oc(=O)ccc12 |  | tubulin polymerisation, inhibitor |  | 10 µM | inhibition | 22.5% |
| O=C(O)CN1C(=O)/C(=C/c2ccc(-c3ccc(N(c4ccccc4)c4ccccc4)cc3)c3ccccc23)SC1=S | Staphylococcus epidermidis | microbial growth, broth dilution | ATCC12228 |  | MIC | 500 µg/mL (≈ 873 µM) |
| COC(=O)[C@]1(O)C[C@@H](O)[C@@H](O)[C@H](OC(=O)/C=C/c2ccc(O)c(O)c2)C1 |  | tubulin polymerisation, inhibitor |  | 10 µM | inhibition | 16.9% |
| C[C@@H]1O[C@@H](C[C@@H]2OC[C@@]3(C)[C@@H]4CC[C@]5(C)[C@H](CC=C6[C@@H]7CC(C)(C)CC[C@]7(C(=O)O)CC[C@]65C)[C@@]4(C)CC[C@@H]3O2)[C@@H](O)[C@H](O)[C@@H]1O | Leishmania mexicana | parasite growth, resazurin |  | 50 µM, amastigote | inhibition | 99.2% |
| CC(=O)OC1c2c(ccc3ccc(=O)oc23)OC(C)(C)C1OC(=O)C(C)(O)C(C)O (stereo not drawn) |  | tubulin polymerisation, inhibitor |  | 10 µM | inhibition | 33.8% |
| Cc1ccc(-c2nc3ccccc3s2)cc1NC(=O)c1cc([N+](=O)[O-])c(N(C)C)cc1Cl | Leishmania mexicana | parasite growth | J774.A1 | intracellular, amastigote | EC50 | > 10000 nM |
| CC(=O)O[C@@H]1c2c(ccc3ccc(=O)oc23)OC(C)(C)[C@@H]1OC(=O)C1(C)OC1C (stereo partly drawn) |  | tubulin polymerisation, inhibitor |  | 10 µM | inhibition | 32.8% |
| Cc1ccc(-c2nc3ccccc3s2)cc1NC(=O)c1cc([N+](=O)[O-])ccc1O | Leishmania mexicana | parasite growth | J774.A1 | intracellular, amastigote | EC50 | > 10000 nM |
